Assay [1] in a line: reducers of endogenous Her2 protein level, primary screen, SKBR3 breast tumor cells, AlphaScreen, ATP viability (AID 461;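 active means Her2 level under about 52% in both replicate screens, with viability over 70% of control, limit read from the data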;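 on Her2 level: lower value means less Her2 protein in the cells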;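 on viability: percent of carrier control wells set as 100% viability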). As to conditions: 18-24 h, measured here: SKBR3 viability, ATP luminescence, at 10 µM. For orientation: Bead proximity is the source of the signal in Alpha formats.
Assay [2] addresses Receptor tyrosine-protein kinase erbB-2 (Homo sapiens) (UniProt P04626). The description is as above. As to conditions: 18-24 h, at 10 µM, stronger effect = lower value.
The nature of assay [3]: SK-BR-3 cell growth inhibitors, pilot screen, 24 h, human (AID 572).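 Further: compound exposure lasted between 18 and 24 h rather than exactly 24 h; 100% = carrier-treated control wells.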 The conditions noted are these: SK-BR-3 viability, CellTiter-Glo luminescence, at 10 µM, stronger effect = lower value. For orientation: In ATP-based viability assays light output follows the ATP content of the culture.
A short description of assay [4]: HUVEC growth inhibition – cell-based, human, primary screen (AID 575;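 active means viability at or below 30% in both replicate assays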;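 further: 100% = median of untreated cell wells with 0.1% DMSO on each plate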). As to conditions: HUVEC proliferation, CellTiter-Glo luminescence, 72 h; at 10 µM; stronger effect = lower value. An outline of the steps: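 Test system: primary human umbilical vein endothelial cells; medium: endothelial basal medium with 2% FBS plus growth supplements; dosing: 10 µM compound only; times: 72 h treatment at 37 °C; signal: CTG luminescence; read-out: % viability relative to median vehicle-well signal on each plate; control set: vehicle and MePR control wells; plate: 384-well, collagen-coated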

Assay [5] in a line: reversal of MRP1-mediated doxorubicin resistance, pilot screen, H69AR cells, doxorubicin co-treatment (AID 601;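 active means viability loss from added drug above about 55%, and viability with drug at most 40%, in both replicates, limit read from the data, passing the limit was not always enough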). As to conditions: CellTiter-Glo, 72 h, at 10 µM; for differential viability (reversal): stronger effect = higher value.
Assay [6] is described as follows: 384-well plate pilot, post-Golgi transport modulator project, inhibition of yeast transport mutant growth (AID 636; in the data active means inhibition above about 31%). As to conditions: absorbance 615 nm, about 18 h, stronger effect = higher value.
Assay [7] is described as follows: growth suppression of yeast trafficking mutant, preliminary HTS, modulators of trafficking downstream of Golgi apparatus project, 1536-format plate, OD 615 nm (AID 637; in the data active means inhibition above about 30%). The conditions noted are these: yeast transport mutant growth, absorbance 615 nm, 18 h; stronger effect = higher value.
A short description of assay [8]: growth inhibitors of H69AR lung tumor, primary screen, human, duplicate replicates (AID 580;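 active means viability at or under a set limit in both replicates, limit being median viability minus 3 SD, cut at about 48% in these data, passing the limit was not always enough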;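 further: 100% = mean luminescence of untreated wells and 0% = no signal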). The conditions noted are these: H69AR lung tumor cells viability, ATP luminescence, 72 h; at 10 µM; stronger effect = lower value.
Setting [9] is: H69AR cells + 2 uM doxorubicin, measured here: viability with 2 uM doxorubicin, stronger effect = lower value.
Setting [10] is: H69AR cells, compound alone cytotoxicity.

The source made the active and inactive calls.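 How the source made its calls, unless noted: active means viability at or below 10% of carrier control in both of two separate runs; inconclusive means viability at or below 10% in only one of the two runs; inactive means the rest.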

Sequence of Receptor tyrosine-protein kinase erbB-2 (Homo sapiens) (P04626 whole entry, looked up): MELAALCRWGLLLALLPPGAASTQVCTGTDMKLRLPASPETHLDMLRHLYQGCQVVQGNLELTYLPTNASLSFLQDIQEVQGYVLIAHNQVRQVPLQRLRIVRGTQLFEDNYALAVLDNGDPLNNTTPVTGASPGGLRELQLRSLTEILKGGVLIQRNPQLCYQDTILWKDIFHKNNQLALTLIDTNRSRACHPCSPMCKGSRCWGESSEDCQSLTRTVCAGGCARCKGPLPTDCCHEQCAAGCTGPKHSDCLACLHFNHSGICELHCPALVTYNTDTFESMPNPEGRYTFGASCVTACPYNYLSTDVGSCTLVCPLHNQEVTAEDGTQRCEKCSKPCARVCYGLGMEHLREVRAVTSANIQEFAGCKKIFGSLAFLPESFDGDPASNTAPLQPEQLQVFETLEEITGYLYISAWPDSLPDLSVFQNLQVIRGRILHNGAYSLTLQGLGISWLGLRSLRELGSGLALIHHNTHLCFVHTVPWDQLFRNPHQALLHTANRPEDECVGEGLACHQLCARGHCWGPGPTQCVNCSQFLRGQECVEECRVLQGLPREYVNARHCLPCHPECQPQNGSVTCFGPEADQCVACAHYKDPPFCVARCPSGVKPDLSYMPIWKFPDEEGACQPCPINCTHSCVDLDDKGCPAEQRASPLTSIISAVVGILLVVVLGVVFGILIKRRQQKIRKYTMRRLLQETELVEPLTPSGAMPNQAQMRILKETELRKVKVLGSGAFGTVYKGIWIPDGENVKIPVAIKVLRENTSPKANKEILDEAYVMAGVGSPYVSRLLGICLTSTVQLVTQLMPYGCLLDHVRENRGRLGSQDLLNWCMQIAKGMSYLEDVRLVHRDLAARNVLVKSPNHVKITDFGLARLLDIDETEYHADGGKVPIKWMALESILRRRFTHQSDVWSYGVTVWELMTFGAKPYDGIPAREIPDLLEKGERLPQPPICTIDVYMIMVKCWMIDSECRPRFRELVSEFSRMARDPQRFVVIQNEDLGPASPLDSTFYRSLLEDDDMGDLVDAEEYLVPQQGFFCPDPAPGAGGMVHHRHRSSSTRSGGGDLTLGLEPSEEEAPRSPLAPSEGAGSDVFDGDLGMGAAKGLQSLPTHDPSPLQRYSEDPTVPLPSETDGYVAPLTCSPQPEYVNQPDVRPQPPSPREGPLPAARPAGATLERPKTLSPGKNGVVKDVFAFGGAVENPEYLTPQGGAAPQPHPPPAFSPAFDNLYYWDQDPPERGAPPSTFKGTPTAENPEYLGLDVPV

The term viability denotes a read-out of living cells in per cent, often relative to untreated cells. For orientation: inhibition means the change of the read-out against control, counted positive when it falls. `OC(CN1CCOCC1)Cn1c(-c2cccc(Cl)c2)nc2ccccc21` (configuration not stated): the viability is 100% in assay [1]; 100% (inactive) in assay [3]; 54.4% (inactive) in assay [4]; 66% in assay [5] (setting [9]); 18.5% in assay [5] (setting [10]). Further, the Her2 level in assay [2] is 80% (inactive). Besides, in assay [5] (H69AR cells + 2 uM doxorubicin), the differential viability (reversal) was -47.5% (inactive). The values for the inhibition in assay [6] and in assay [7] were -6.75% (inactive) and -1.11% (inactive), respectively.
In the case of `Cc1ccc(S(=O)(=O)c2cc3c(=O)n4ccccc4nc3n(CC3CCCO3)c2=N)cc1C` (configuration not stated), the viability in assay [1] was 83%; in assay [3] it was 83% (inactive); in assay [4] it was 69.9% (inactive); in assay [5] (setting [9]), 53.5%; in assay [5] (setting [10]), 55.9%. Further, the Her2 level in assay [2] is 77.5% (inactive). For the same molecule, the differential viability (reversal) in assay [5] (H69AR cells + 2 uM doxorubicin) was 2.4% (inactive). Besides, the inhibition in assay [6] was -4.86% (inactive); in assay [7], 2.95% (inactive).
Turning to `Cc1ccc(/C=c2\s/c(=C(/C#N)C(=O)N3CCCC3)n(Cc3ccco3)c2=O)s1`, the viability is 87.5% in assay [1]; 87.5% (inactive) in assay [3]; 59.3% (inactive) in assay [4]; 28.1% in assay [5] (setting [9]); 43.9% in assay [5] (setting [10]). Besides, in assay [2], the Her2 level is 79% (inactive). In addition, in assay [5] (H69AR cells + 2 uM doxorubicin), the differential viability (reversal) is 15.8% (inactive). The results for the inhibition in assay [6] and in assay [7] were -1.95% (inactive) and 1.9% (inactive), respectively.
With `CCCCCCc1ccc(-c2ncc(N)cn2)cc1`, the viability in assay [1] was 97%; in assay [3], 97% (inactive); in assay [4] it was 7.73% (active); in assay [5] (setting [9]), 61.9%; in assay [5] (setting [10]), 56.7%. Moreover, in assay [2], the Her2 level is 90.5% (inactive). The differential viability (reversal) in assay [5] (H69AR cells + 2 uM doxorubicin) is -5.17% (inactive). In addition, the inhibition was -1.47% (inactive) in assay [6] and 0.32% (inactive) in assay [7].
Regarding `O=C(O)CCc1cc(I)c(Oc2ccc(O)c(I)c2)c(I)c1`, the viability was 104% in assay [1]; 104% (inactive) in assay [3]; 102% (inactive) in assay [8]; 98.8% in assay [5] (setting [9]); 102% in assay [5] (setting [10]). Besides, in assay [2], the Her2 level was 76.5% (inactive). Besides, in assay [5] (H69AR cells + 2 uM doxorubicin), the differential viability (reversal) is 3.29% (inactive).
Turning to `CCCCCSc1nc2c(cnn2-c2ccccc2)c(=O)[nH]1`, the viability in assay [1] was 99%; in assay [3], 99% (inactive); in assay [4], 45.2% (inactive); in assay [5] (setting [9]) it was 50.1%; in assay [5] (setting [10]) it was 46.3%. Besides, the Her2 level in assay [2] was 93.5% (inactive). For the same molecule, the differential viability (reversal) in assay [5] (H69AR cells + 2 uM doxorubicin) was -3.82% (inactive). Moreover, the inhibition in assay [6] was -5.26% (inactive); in assay [7], -0.17% (inactive).
For `CC(C)(C)c1cc(NC(=O)c2cc(F)c(F)c(F)c2F)no1`, the viability in assay [1] was 102%; in assay [3] it was 102% (inactive); in assay [4] it was 63.6% (inactive); in assay [5] (setting [9]), 70.8%; in assay [5] (setting [10]), 50.2%. The Her2 level in assay [2] was 92% (inactive). In assay [5] (H69AR cells + 2 uM doxorubicin), the differential viability (reversal) is -20.6% (inactive). Moreover, the inhibition in assay [6] was 2.08% (inactive); in assay [7] it was -3.83% (inactive).
Take `Cc1ccc(C)c(-c2nc3ccc(N)cc3[nH]2)c1`: the viability was 122% in assay [1]; 122% (inactive) in assay [3]; 68.3% (inactive) in assay [4]; 68.3% in assay [5] (setting [9]); 52.8% in assay [5] (setting [10]). In addition, the Her2 level in assay [2] was 101% (inactive). Also, the differential viability (reversal) in assay [5] (H69AR cells + 2 uM doxorubicin) is -15.6% (inactive). The results for the inhibition in assay [6] and in assay [7] were -6.35% (inactive) and 5.67% (inactive), respectively.
As to `Oc1c(Cl)cc(Cl)c2c1NCCC2`, the viability in assay [1] was 71.5%; in assay [3] it was 71.5% (inactive); in assay [8], 68.8% (inactive); in assay [5] (setting [9]) it was 80.7%; in assay [5] (setting [10]), 68.8%. The Her2 level in assay [2] is 65% (inactive). Moreover, the differential viability (reversal) in assay [5] (H69AR cells + 2 uM doxorubicin) is -11.9% (inactive). Besides, the inhibition was -2.63% (inactive) in assay [6] and -2.7% (inactive) in assay [7].
Take `COc1ccc(-c2cc3c(=O)n(CC(=O)NC4CCN(Cc5ccccc5)CC4)ncn3n2)cc1`: the viability in assay [1] was 75%; in assay [3], 75% (inactive); in assay [8], 74.2% (inactive); in assay [5] (setting [9]) it was 75%; in assay [5] (setting [10]), 74.2%. Further, the Her2 level in assay [2] is 103% (inactive). Further, the differential viability (reversal) in assay [5] (H69AR cells + 2 uM doxorubicin) was -0.715% (inactive). Moreover, the inhibition is -5.66% (inactive) in assay [6] and -0.83% (inactive) in assay [7].
For `C=C(c1ccc(O)cc1)c1ccc(O)cc1`, the viability in assay [1] was 105%; in assay [3], 105% (inactive); in assay [4] it was 70.8% (inactive); in assay [5] (setting [9]) it was 87.9%; in assay [5] (setting [10]) it was 45%. Also, the Her2 level in assay [2] is 93% (inactive). Further, the differential viability (reversal) in assay [5] (H69AR cells + 2 uM doxorubicin) was -42.8% (inactive). The inhibition in assay [6] was -5.92% (inactive); in assay [7], -2.54% (inactive).
Consider `COc1ccc(C)cc1NC(=O)CCC(=O)Nc1ccc2nc(N3CCN(C)CC3)cc(C)c2c1`, for which the viability was 70.5% in assay [1]; 70.5% (inactive) in assay [3]; 93.2% (inactive) in assay [8]; 86.2% in assay [5] (setting [9]); 93.2% in assay [5] (setting [10]). Also, the Her2 level in assay [2] is 123% (inactive). For the same molecule, the differential viability (reversal) in assay [5] (H69AR cells + 2 uM doxorubicin) is 6.93% (inactive). Further, the values for the inhibition in assay [6] and in assay [7] were 3.95% (inactive) and -6.17% (inactive), respectively.
`Cc1ccc2nc(NC(=O)C3CCN(S(=O)(=O)c4cccc5nsnc45)CC3)sc2c1`: the viability in assay [1] is 85.5%; in assay [3] it was 85.5% (inactive); in assay [4], 42.8% (inactive); in assay [5] (setting [9]) it was 76.5%; in assay [5] (setting [10]), 65.8%. The Her2 level in assay [2] is 63.5% (inactive). Besides, the differential viability (reversal) in assay [5] (H69AR cells + 2 uM doxorubicin) is -10.7% (inactive). The values for the inhibition in assay [6] and in assay [7] were -5.07% (inactive) and 10.3% (inactive), respectively.
In the case of `CC1CCc2nc(NC(=O)CN3CCN(Cc4ccc5c(c4)OCO5)CC3)sc2C1` (configuration not stated), the viability was 90.5% in assay [1]; 90.5% (inactive) in assay [3]; 87.8% (inactive) in assay [8]; 73.5% in assay [5] (setting [9]); 87.8% in assay [5] (setting [10]). Further, the Her2 level in assay [2] was 77.5% (inactive). Also, the differential viability (reversal) in assay [5] (H69AR cells + 2 uM doxorubicin) is 14.3% (inactive). Further, the inhibition in assay [6] was -0.66% (inactive); in assay [7], 2.1% (inactive).
In the case of `Cc1c(C(=O)NC2CCCc3ccccc32)oc2ccc(S(=O)(=O)N3CCOCC3)cc12` (configuration not stated), the viability in assay [1] was 94.5%; in assay [3], 94.5% (inactive); in assay [4] it was 84.9% (inactive); in assay [5] (setting [9]) it was 50.7%; in assay [5] (setting [10]), 52.2%. In assay [2], the Her2 level is 89.5% (inactive). Further, the differential viability (reversal) in assay [5] (H69AR cells + 2 uM doxorubicin) is 1.53% (inactive). Besides, the inhibition is -2% (inactive) in assay [6] and 1.29% (inactive) in assay [7].
In the case of `Cc1ccc(NC(=O)c2oc3ccc(S(=O)(=O)N4CCOCC4)cc3c2C)cc1C`, the viability is 91% in assay [1]; 91% (inactive) in assay [3]; 51.6% (inactive) in assay [4]; 48.6% in assay [5] (setting [9]); 43.4% in assay [5] (setting [10]). The Her2 level in assay [2] was 83.5% (inactive). The differential viability (reversal) in assay [5] (H69AR cells + 2 uM doxorubicin) was -5.16% (inactive). Besides, the inhibition in assay [6] was -5.26% (inactive); in assay [7] it was 2.54% (inactive).

Source of the values: PubChem BioAssay.
